These results are taken from ChEMBL document CHEMBL1158589, “Benzimidazole and imidazole inhibitors of histone deacetylases: Synthesis and biological activity” (Bioorg Med Chem Lett, 2010).

Active and inactive are the calls of the source. The calls are words filed in the database; no cut-off is given here.

Data set [1] addresses T1, Protein deacetylase HDAC6 (Homo sapiens, UniProt Q9UBN7).
T1 sequence (Q9UBN7 whole entry): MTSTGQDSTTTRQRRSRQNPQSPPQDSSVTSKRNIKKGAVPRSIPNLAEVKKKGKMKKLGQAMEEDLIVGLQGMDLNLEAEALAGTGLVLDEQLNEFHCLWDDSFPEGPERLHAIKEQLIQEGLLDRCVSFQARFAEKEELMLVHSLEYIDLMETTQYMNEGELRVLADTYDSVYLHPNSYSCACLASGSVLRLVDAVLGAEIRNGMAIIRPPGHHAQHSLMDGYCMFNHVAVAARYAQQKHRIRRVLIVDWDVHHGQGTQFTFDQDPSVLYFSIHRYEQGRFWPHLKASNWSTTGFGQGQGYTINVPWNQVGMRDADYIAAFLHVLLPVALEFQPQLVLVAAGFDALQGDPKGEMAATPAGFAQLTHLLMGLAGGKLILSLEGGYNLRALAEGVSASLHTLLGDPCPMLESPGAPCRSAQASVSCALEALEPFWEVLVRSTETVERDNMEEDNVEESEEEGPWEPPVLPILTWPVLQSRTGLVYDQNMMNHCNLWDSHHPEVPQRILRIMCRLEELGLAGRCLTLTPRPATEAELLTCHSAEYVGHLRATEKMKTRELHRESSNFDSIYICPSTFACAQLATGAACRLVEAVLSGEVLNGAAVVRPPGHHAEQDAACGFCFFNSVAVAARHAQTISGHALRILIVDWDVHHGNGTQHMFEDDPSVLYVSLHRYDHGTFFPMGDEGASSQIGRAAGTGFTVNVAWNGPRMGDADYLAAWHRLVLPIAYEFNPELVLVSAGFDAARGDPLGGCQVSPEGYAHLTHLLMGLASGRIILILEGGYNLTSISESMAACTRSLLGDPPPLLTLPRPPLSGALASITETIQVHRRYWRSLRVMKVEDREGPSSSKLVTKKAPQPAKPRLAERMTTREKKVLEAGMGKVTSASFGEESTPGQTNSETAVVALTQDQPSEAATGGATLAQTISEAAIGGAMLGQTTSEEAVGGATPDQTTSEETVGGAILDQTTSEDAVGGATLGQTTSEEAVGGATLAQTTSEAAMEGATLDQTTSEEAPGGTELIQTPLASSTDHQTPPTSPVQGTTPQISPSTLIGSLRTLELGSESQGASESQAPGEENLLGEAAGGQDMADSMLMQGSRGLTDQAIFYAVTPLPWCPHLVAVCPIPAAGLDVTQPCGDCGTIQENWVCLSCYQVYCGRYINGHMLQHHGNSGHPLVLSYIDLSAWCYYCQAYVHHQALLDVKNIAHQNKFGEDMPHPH
Briefly: Inhibition of human recombinant HDAC6. Summed up:
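Purified recombinant human HDAC-2 or HDAC-6 at known enzyme concentration with tBOC(Ac)-Lys-AMC as substrate. IC50 is the mean of at least three experiments.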

In data set [2] the target is T2, Histone deacetylase 8 (Homo sapiens, UniProt Q9BY41).
T2 sequence (Q9BY41 whole entry): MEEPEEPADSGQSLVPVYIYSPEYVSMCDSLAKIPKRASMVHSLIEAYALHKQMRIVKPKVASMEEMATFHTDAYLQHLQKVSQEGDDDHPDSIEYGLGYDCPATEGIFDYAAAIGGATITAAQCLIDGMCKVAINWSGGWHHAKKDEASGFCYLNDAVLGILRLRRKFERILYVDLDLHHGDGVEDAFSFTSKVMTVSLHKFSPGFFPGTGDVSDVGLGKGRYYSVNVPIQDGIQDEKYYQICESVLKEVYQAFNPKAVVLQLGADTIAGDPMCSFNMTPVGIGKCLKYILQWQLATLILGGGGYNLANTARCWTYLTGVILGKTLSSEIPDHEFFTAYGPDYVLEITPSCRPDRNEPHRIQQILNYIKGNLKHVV
Put plainly: Inhibition of human recombinant HDAC8.

In data set [3] the test system is A549. Put plainly: Cytotoxicity against human A549 cells assessed as NADH level after 72 hrs by MTS cells. The data set is classed as functional, cell-based. The following applies: A549, 72 h. Summed up: (§1)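 Human A549 lung, HL60 leukemia and PC3 prostate cancer lines incubated with compound for 72 h. Viability read by MTS colorimetric assay from remaining NADH; EC50 calculated; mean of at least two experiments.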

For data set [4], the system named is HL-60. Put plainly: Cytotoxicity against human HL60 cells assessed as NADH level after 72 hrs by MTS cells. The data set is classed as functional, cell-based. The following applies: HL-60, 72 h. The gist of the method: as §1
The test system of data set [5] is PC-3. Briefly: Cytotoxicity against human PC3 cells assessed as NADH level after 72 hrs by MTS cells. The data set is classed as functional, cell-based. The following applies: PC-3, 72 h. The gist of the method: as §1
Data set [6] has as its system HL-60. Put plainly: Induction of histone H3 hyperacetylation in human HL60 cells after 4 hrs by Western blotting. The data set is classed as functional, cell-based. The following applies: HL-60, 4 h. The gist of the method: (§2)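 HL60 leukemia cells exposed 4 h to 2.5-fold serial dilutions of compound, DMSO control. Whole-cell lysates Western blotted for acetylated histone H3 and H4, PCNA as loading control. Signals quantified to give the half-maximal response concentration.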

In data set [7] the test system is HL-60. Briefly: Induction of histone H4 hyperacetylation in human HL60 cells after 4 hrs by Western blotting. The data set is classed as functional, cell-based. The following applies: HL-60, 4 h. Summed up: as §2
In general terms: A western blot detects proteins with antibodies after separation by electrophoresis.

The nature of data set [8]: Inhibition of HDAC assessed as induction of p21WAF1 expression in engineered cell line by luciferase reporter gene assay. In general terms: Reporter assays use an easily measured gene product as a stand-in for the process of interest.
Data set [9] has as its system PANC-1. Briefly: Induction of histone H3 hyperacetylation in human PANC1 cells xenografted in mouse at 50 mg/kg, ip. Also on record: dose 50 mg/kg. The data set is classed as functional, organism-based. Summed up: (§3)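 Mice bearing PANC-1 tumors given a single intraperitoneal dose of 50 mg/kg, vehicle control. Tumors harvested at set time points up to about 24 h. Whole tissue lysates Western blotted with antibodies to acetylated histone H3 or H4, actin as loading control.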
A general note: Xenograft models place foreign cells or tissue in a host animal.

The subject of data set [10] is HCT-116. Put plainly: Antitumor activity against human HCT116 cells xenografted in mouse assessed as tumor growth inhibition at 15 mg/kg, ip qd for 5 days per week. The data set is classed as functional. The following applies: route intraperitoneal. The gist of the method: (§4)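 Human HCT116 colon xenografts in mice; intraperitoneal dosing qdx5 per week, 15 doses in total. %T/C calculated when vehicle-treated mice reached 1 g median tumor size, 10 days after the last dose.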

The test system of data set [11] is HCT-116. Put plainly: Antitumor activity against human HCT116 cells xenografted in mouse assessed as tumor growth inhibition at 25 mg/kg, ip qd for 5 days per week. The data set is classed as functional. The following applies: route intraperitoneal. Summed up: as §4
The subject of data set [12] is HCT-116. Briefly: Antitumor activity against human HCT116 cells xenografted in mouse assessed as tumor growth inhibition at 40 mg/kg, ip qd for 5 days per week. The data set is classed as functional. The following applies: route intraperitoneal. Summed up: as §4
For data set [13], the system named is Mus musculus. Briefly: Toxicity in human HCT116 cells xenografted mouse assessed as change in body weight at 15 mg/kg, […]. The data set is classed as organism-based, HCT-116. Also on record: dose 15 mg/kg, route intraperitoneal. The following applies: in vivo, ip, 120 h.
The subject of data set [14] is Mus musculus. Briefly: Toxicity in human HCT116 cells xenografted mouse assessed as change in body weight at 25 mg/kg, […]. The data set is classed as organism-based, HCT-116. Also on record: dose 25 mg/kg, route intraperitoneal. The following applies: in vivo, ip, 120 h.
In data set [15] the test system is Mus musculus. Briefly: Toxicity in human HCT116 cells xenografted mouse assessed as change in body weight at 40 mg/kg, […]. The data set is classed as organism-based, HCT-116. On the set-up: dose 40 mg/kg, route intraperitoneal. The following applies: in vivo, ip, 120 h.
In data set [16] the test system is PANC-1. Briefly: Induction of histone H4 hyperacetylation in human PANC1 cells xenografted in mouse at 50 mg/kg, ip. The data set is classed as functional, organism-based. On the set-up: dose 50 mg/kg. Summed up: as §3

By IC50 is commonly meant the concentration that gives 50% inhibition. As usually defined, the EC50 is the concentration that produces a half-maximal response. As usually defined, the T/C is the result in the treated group divided by that in the control group, in per cent. For the compound `CN1CCC[C@@H](n2c(-c3cccc(/C=C/C(=O)NO)c3)nc3ccccc32)C1`, the IC50 in [1] turned out to be 100 nM; in data set [2], 200 nM. The EC50 in [3] worked out at 300 nM; in data set [4] it was 40 nM; in data set [5], 50 nM; in [6], 100 nM; in data set [7], 110 nM; in data set [8] it was 1000 nM. In addition, the outcome in data set [9] and in [16] was Active. Also, the T/C is 66% in data set [10], 47% in data set [11] and 45% in data set [12]. The values for the Activity in [13], in data set [14] and in [15] were 1.7%, -2.5% and -3.6%, respectively.
